Each structure is given as a SMILES string. The source made the active and inactive calls. The rule behind the calls is not given here.

Prostaglandin G/H synthase 1 (Mus musculus), sequence (P22437 whole entry, looked up): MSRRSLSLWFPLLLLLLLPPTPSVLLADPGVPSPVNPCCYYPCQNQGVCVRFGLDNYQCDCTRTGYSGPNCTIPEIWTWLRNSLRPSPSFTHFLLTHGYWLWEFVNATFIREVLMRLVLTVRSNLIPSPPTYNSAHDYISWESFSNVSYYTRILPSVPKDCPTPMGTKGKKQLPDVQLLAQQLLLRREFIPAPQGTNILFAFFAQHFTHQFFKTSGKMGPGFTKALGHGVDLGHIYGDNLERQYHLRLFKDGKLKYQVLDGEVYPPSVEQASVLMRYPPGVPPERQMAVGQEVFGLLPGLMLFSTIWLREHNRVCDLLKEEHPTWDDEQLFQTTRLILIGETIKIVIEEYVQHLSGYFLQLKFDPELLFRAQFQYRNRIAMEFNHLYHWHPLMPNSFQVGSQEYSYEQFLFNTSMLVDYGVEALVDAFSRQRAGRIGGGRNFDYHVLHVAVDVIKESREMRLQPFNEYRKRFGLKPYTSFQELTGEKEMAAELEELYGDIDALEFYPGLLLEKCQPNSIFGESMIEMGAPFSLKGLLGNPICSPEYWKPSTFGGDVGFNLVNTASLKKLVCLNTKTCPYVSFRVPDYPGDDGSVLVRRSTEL

In one test the test system is RAW264.7. The test is described as follows: Inhibition of LPS-induced COX2 expression in mouse RAW264.7 cells at 0.75 to 1.5 uM treated 15 mins before LPS challenge measured after 18 hrs by Western blotting. The class given is functional, cell-based.
Conditions: not given
The procedure, abridged: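 RAW 264.7 cells (5 × 10⁵) were plated for 24 h, then pretreated with compound for 15 min before LPS stimulation for 18 h. Cells were lysed in lysis buffer and COX-2 protein was detected by Western immunoblot.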
Turning to `O=C(NS(=O)(=O)c1ccc(Br)cc1)c1cccc(C(=O)NS(=O)(=O)c2ccc(Br)cc2)n1`, the inhibition entry was “Active”.

For the next test, the system named is RAW264.7. Put plainly: Antiinflammatory activity in mouse RAW264.7 cells assessed as inhibition of LPS-induced PGE2 production. The class given is functional, cell-based.
Conditions: not given
As to `O=C(NS(=O)(=O)c1ccc(Br)cc1)c1ccncc1`, the 50% inhibitory concentration (IC50) was 5.5 µM.

Regarding `Cc1ccc(S(=O)(=O)NC(=O)c2cccnc2)cc1`, the half-maximal inhibitory concentration (IC50) came out at 8.8 µM.

As for `O=C(NS(=O)(=O)c1ccc(Cl)cc1)c1cccc(C(=O)NS(=O)(=O)c2ccc(Cl)cc2)n1`, the IC50 was 0.87 µM.

As for `O=C(NS(=O)(=O)c1ccc(Cl)cc1)c1ccccn1`, the IC50 was found to be 2.8 µM.

With `O=C(NS(=O)(=O)c1ccccc1)c1cccc(C(=O)NS(=O)(=O)c2ccccc2)n1`, the IC50 came out at 1.6 µM.

Consider `Cc1ccc(S(=O)(=O)NC(=O)c2cccc(C(=O)NS(=O)(=O)c3ccc(C)cc3)n2)cc1`, for which the IC50 is 2.1 µM.

As to `O=C(NS(=O)(=O)c1ccc(Cl)cc1)c1cccnc1`, the half-maximal inhibitory concentration (IC50) was 3.2 µM.

Turning to `O=C(NS(=O)(=O)c1ccc(F)cc1)c1ccncc1`, the 50% inhibitory concentration (IC50) was determined as 9.2 µM.

Consider `O=C(NS(=O)(=O)c1ccc(Br)cc1)c1cccnc1`, for which the half-maximal inhibitory concentration (IC50) stood at 2.8 µM.

As for `O=C(NS(=O)(=O)c1ccccc1)c1cccnc1`, the half-maximal inhibitory concentration (IC50) is 9.5 µM.

For the compound `Cc1ccc(-c2cc(C(F)(F)F)nn2-c2ccc(S(N)(=O)=O)cc2)cc1` [CELECOXIB], the IC50 came to 0.1 µM.

Consider `O=C(NS(=O)(=O)c1ccc(Br)cc1)c1cccc(C(=O)NS(=O)(=O)c2ccc(Br)cc2)n1`, for which the IC50 worked out at 0.15 µM.

For the next test, the system named is B16-F10. The test is described as follows: Antiproliferative activity against mouse B16F10 cells after 48 hrs by MTT colorimetric assay. The class given is functional, cell-based. The note with it: B16-F10, 48 h. Put shortly:
(§1)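 Cells seeded at 2 × 10⁴ cells/ml and grown 24 h, then exposed in exponential growth to final compound concentrations of 0.1 to 100 for 48 h. Survival read by MTT (0.5 mg/mL in DMEM, 4 h) with absorbance at 570 nm. Three replicate wells per concentration; each assay run at least three times.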
As to `O=C(NS(=O)(=O)c1ccc(Br)cc1)c1ccncc1`, half-maximal inhibition (IC50) was put at 8.8 µM.

`Cc1ccc(S(=O)(=O)NC(=O)c2cccnc2)cc1` returned an IC50 of 18.5 µM.

`O=C(NS(=O)(=O)c1ccc(Cl)cc1)c1cccc(C(=O)NS(=O)(=O)c2ccc(Cl)cc2)n1` showed an IC50 of 6.2 µM.

Take `O=C(NS(=O)(=O)c1ccc(Cl)cc1)c1ccccn1`: the IC50 was 9.4 µM.

Regarding `O=C(NS(=O)(=O)c1ccccc1)c1cccc(C(=O)NS(=O)(=O)c2ccccc2)n1`, the IC50 was 10.7 µM.

For `Cc1ccc(S(=O)(=O)NC(=O)c2cccc(C(=O)NS(=O)(=O)c3ccc(C)cc3)n2)cc1`, the half-maximal inhibitory concentration (IC50) was 12.2 µM.

`O=C(NS(=O)(=O)c1ccc(Cl)cc1)c1cccnc1` came in with an IC50 of 11.9 µM.

Compound `O=C(NS(=O)(=O)c1ccc(F)cc1)c1ccncc1` had an IC50 of 13.8 µM.

The compound `O=C(NS(=O)(=O)c1ccc(Br)cc1)c1cccnc1` came in with an IC50 of 9.7 µM.

`O=C(NS(=O)(=O)c1ccccc1)c1cccnc1` showed a half-maximal inhibitory concentration (IC50) of 14.5 µM.

`Cc1ccc(-c2cc(C(F)(F)F)nn2-c2ccc(S(N)(=O)=O)cc2)cc1` [CELECOXIB] yielded a half-inhibitory concentration (IC50) of 85.6 µM.

For the compound `O=C(NS(=O)(=O)c1ccc(Br)cc1)c1cccc(C(=O)NS(=O)(=O)c2ccc(Br)cc2)n1`, 2.8 µM corresponded to half-maximal inhibition (IC50).

A further test concerns the target Prostaglandin G/H synthase 1 (Mus musculus) (UniProt P22437).
Conditions: not given
With `O=C(NS(=O)(=O)c1ccc(Br)cc1)c1ccncc1`, 38 µM corresponded to half-maximal inhibition (IC50).

In turn, `Cc1ccc(S(=O)(=O)NC(=O)c2cccnc2)cc1` registered an IC50 above 50 µM.

`O=C(NS(=O)(=O)c1ccc(Cl)cc1)c1cccc(C(=O)NS(=O)(=O)c2ccc(Cl)cc2)n1`: half-maximal inhibition (IC50) required 41.5 µM.

Compound `O=C(NS(=O)(=O)c1ccc(Cl)cc1)c1ccccn1` registered an IC50 of 39.7 µM.

With `O=C(NS(=O)(=O)c1ccccc1)c1cccc(C(=O)NS(=O)(=O)c2ccccc2)n1`, the 50% inhibitory concentration (IC50) turned out to be 35.8 µM.

Regarding `Cc1ccc(S(=O)(=O)NC(=O)c2cccc(C(=O)NS(=O)(=O)c3ccc(C)cc3)n2)cc1`, 39.8 µM corresponded to half-maximal inhibition (IC50).

The compound `O=C(NS(=O)(=O)c1ccc(Cl)cc1)c1cccnc1` came in with a concentration for half-maximal inhibition (IC50) of 35.8 µM.

Turning to `O=C(NS(=O)(=O)c1ccc(F)cc1)c1ccncc1`, the IC50 was above 50 µM.

As for `O=C(NS(=O)(=O)c1ccc(Br)cc1)c1cccnc1`, the IC50 was 40.5 µM.

In turn, `O=C(NS(=O)(=O)c1ccccc1)c1cccnc1` yielded a 50% inhibitory concentration (IC50) above 50 µM.

`O=C(NS(=O)(=O)c1ccc(Br)cc1)c1cccc(C(=O)NS(=O)(=O)c2ccc(Br)cc2)n1` yielded an IC50 of 35.6 µM.

The test system of the next test is MCF7. Put plainly: Antiproliferative activity against human MCF7 cells after 48 hrs by MTT colorimetric assay. It is filed as functional, cell-based. The note with it: MCF7, 48 h. Put shortly: as §1
The compound `O=C(NS(=O)(=O)c1ccc(Br)cc1)c1ccncc1` returned an IC50 of 8.7 µM.

For the compound `Cc1ccc(S(=O)(=O)NC(=O)c2cccnc2)cc1`, the IC50 amounted to 15.5 µM.

`O=C(NS(=O)(=O)c1ccc(Cl)cc1)c1cccc(C(=O)NS(=O)(=O)c2ccc(Cl)cc2)n1`: the IC50 is 4.2 µM.

On to `O=C(NS(=O)(=O)c1ccc(Cl)cc1)c1ccccn1`, for which the half-maximal inhibitory concentration (IC50) was found to be 9.8 µM.

`O=C(NS(=O)(=O)c1ccccc1)c1cccc(C(=O)NS(=O)(=O)c2ccccc2)n1`: the IC50 came out at 9.3 µM.

`Cc1ccc(S(=O)(=O)NC(=O)c2cccc(C(=O)NS(=O)(=O)c3ccc(C)cc3)n2)cc1` showed an IC50 of 6.2 µM.

With `O=C(NS(=O)(=O)c1ccc(Cl)cc1)c1cccnc1`, inhibition was half-maximal at 10.1 µM (IC50).

`O=C(NS(=O)(=O)c1ccc(F)cc1)c1ccncc1` returned an IC50 of 13.9 µM.

Turning to `O=C(NS(=O)(=O)c1ccc(Br)cc1)c1cccnc1`, the IC50 was determined as 8.3 µM.

Regarding `O=C(NS(=O)(=O)c1ccccc1)c1cccnc1`, 11.5 µM corresponded to half-maximal inhibition (IC50).

`Cc1ccc(-c2cc(C(F)(F)F)nn2-c2ccc(S(N)(=O)=O)cc2)cc1` [CELECOXIB] returned a 50% inhibitory concentration (IC50) of 40.8 µM.

For the compound `O=C(NS(=O)(=O)c1ccc(Br)cc1)c1cccc(C(=O)NS(=O)(=O)c2ccc(Br)cc2)n1`, the IC50 was 1.8 µM.

In a further test the test system is HepG2. Put plainly: Antiproliferative activity against human HepG2 cells after 48 hrs by MTT colorimetric assay. The class given is functional, cell-based. The note with it: HepG2, 48 h. Put shortly:
as §1
Regarding `O=C(NS(=O)(=O)c1ccc(Br)cc1)c1ccncc1`, the half-inhibitory concentration (IC50) was 6.3 µM.

Consider `Cc1ccc(S(=O)(=O)NC(=O)c2cccnc2)cc1`, for which the IC50 was determined as 12.3 µM.

For the compound `O=C(NS(=O)(=O)c1ccc(Cl)cc1)c1cccc(C(=O)NS(=O)(=O)c2ccc(Cl)cc2)n1`, it took 3.8 µM to reach half-maximal inhibition (IC50).

For the compound `O=C(NS(=O)(=O)c1ccc(Cl)cc1)c1ccccn1`, the IC50 was found to be 8.1 µM.

In the case of `O=C(NS(=O)(=O)c1ccccc1)c1cccc(C(=O)NS(=O)(=O)c2ccccc2)n1`, the 50% inhibitory concentration (IC50) was 5.3 µM.

`Cc1ccc(S(=O)(=O)NC(=O)c2cccc(C(=O)NS(=O)(=O)c3ccc(C)cc3)n2)cc1` showed a 50% inhibitory concentration (IC50) of 4.2 µM.

Compound `O=C(NS(=O)(=O)c1ccc(Cl)cc1)c1cccnc1` yielded a half-maximal inhibitory concentration (IC50) of 8.6 µM.

Take `O=C(NS(=O)(=O)c1ccc(F)cc1)c1ccncc1`: it took 12.4 µM to reach half-maximal inhibition (IC50).

`O=C(NS(=O)(=O)c1ccc(Br)cc1)c1cccnc1` came in with an IC50 of 6.7 µM.

On to `O=C(NS(=O)(=O)c1ccccc1)c1cccnc1`, for which the IC50 came out at 10.4 µM.

With `Cc1ccc(-c2cc(C(F)(F)F)nn2-c2ccc(S(N)(=O)=O)cc2)cc1` [CELECOXIB], the IC50 was found to be 95.5 µM.

`O=C(NS(=O)(=O)c1ccc(Br)cc1)c1cccc(C(=O)NS(=O)(=O)c2ccc(Br)cc2)n1` came in with an IC50 of 1.2 µM.

For a further test, the target named is Prostaglandin G/H synthase 2 (Mus musculus) (UniProt Q05769).
Prostaglandin G/H synthase 2 (Mus musculus), sequence (Q05769 whole entry, looked up): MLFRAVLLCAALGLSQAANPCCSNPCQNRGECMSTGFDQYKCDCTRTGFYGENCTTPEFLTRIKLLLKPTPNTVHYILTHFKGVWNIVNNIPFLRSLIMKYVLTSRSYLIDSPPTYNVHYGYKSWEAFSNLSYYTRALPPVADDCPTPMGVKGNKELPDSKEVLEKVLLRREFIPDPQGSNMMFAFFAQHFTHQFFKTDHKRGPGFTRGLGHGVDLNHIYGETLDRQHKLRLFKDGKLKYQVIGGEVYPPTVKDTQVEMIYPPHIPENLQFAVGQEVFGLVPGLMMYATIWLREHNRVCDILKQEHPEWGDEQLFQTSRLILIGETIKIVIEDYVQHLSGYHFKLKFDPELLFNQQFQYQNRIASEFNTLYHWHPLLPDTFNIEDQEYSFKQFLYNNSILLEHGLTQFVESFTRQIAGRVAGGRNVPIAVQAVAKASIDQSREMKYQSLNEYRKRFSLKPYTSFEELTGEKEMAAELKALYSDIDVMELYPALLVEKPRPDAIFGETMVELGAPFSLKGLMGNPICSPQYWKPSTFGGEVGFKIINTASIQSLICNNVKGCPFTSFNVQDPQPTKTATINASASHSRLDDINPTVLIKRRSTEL
Conditions: not given
In turn, `O=C(NS(=O)(=O)c1ccc(Br)cc1)c1ccncc1` registered a half-inhibitory concentration (IC50) of 7.8 µM.

Turning to `Cc1ccc(S(=O)(=O)NC(=O)c2cccnc2)cc1`, the 50% inhibitory concentration (IC50) came out at 18.2 µM.

As to `O=C(NS(=O)(=O)c1ccc(Cl)cc1)c1cccc(C(=O)NS(=O)(=O)c2ccc(Cl)cc2)n1`, it took 1.9 µM to reach half-maximal inhibition (IC50).

Turning to `O=C(NS(=O)(=O)c1ccc(Cl)cc1)c1ccccn1`, the IC50 was 6 µM.

In the case of `O=C(NS(=O)(=O)c1ccccc1)c1cccc(C(=O)NS(=O)(=O)c2ccccc2)n1`, the IC50 amounted to 3.7 µM.

`Cc1ccc(S(=O)(=O)NC(=O)c2cccc(C(=O)NS(=O)(=O)c3ccc(C)cc3)n2)cc1` came in with an IC50 of 5.6 µM.

The compound `O=C(NS(=O)(=O)c1ccc(Cl)cc1)c1cccnc1` gave an IC50 of 6.6 µM.

Regarding `O=C(NS(=O)(=O)c1ccc(F)cc1)c1ccncc1`, inhibition was half-maximal at 12.1 µM (IC50).

For the compound `O=C(NS(=O)(=O)c1ccc(Br)cc1)c1cccnc1`, the IC50 turned out to be 4.9 µM.

The compound `O=C(NS(=O)(=O)c1ccccc1)c1cccnc1` gave a concentration for half-maximal inhibition (IC50) of 15.8 µM.

In turn, `O=C(NS(=O)(=O)c1ccc(Br)cc1)c1cccc(C(=O)NS(=O)(=O)c2ccc(Br)cc2)n1` showed an IC50 of 0.8 µM.

The record behind these values is ChEMBL document CHEMBL1914339, “Design, synthesis and biological evaluation of pyridine acyl sulfonamide derivatives as novel COX-2 inhibitors” (Bioorg Med Chem, 2011).
